S100A4 inh HTS = blocks human S100A4 binding to myosin IIA peptide. S100A4/TAMRA-MyoIIA peptide fluorescence polarization. inhibition, % at 10.7 µM. 0.14% of 360,000 active. AID 652163;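 active = mean inhibition of at least 70% across replicates, with every replicate also reaching that level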
Target sequence (P26447 whole entry, looked up): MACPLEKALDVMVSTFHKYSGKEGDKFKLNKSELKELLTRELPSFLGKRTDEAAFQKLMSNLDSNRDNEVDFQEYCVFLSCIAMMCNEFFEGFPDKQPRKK
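incubation = readout 5 min after mixing, signal stable up to 60 min | system = S100A4 monomer protein | buffer or medium = HEPES pH 7.2 with CaCl2, KCl, NaCl, DTT, Triton | benchmarks = neutral control DMSO, positive control TFP | also added = fluorescent myosin IIA peptide, 5 nM | compound dosing = one concentration per compound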
FGF22 binding = FGF22 (human) thermal shift binding | recombinant FGF22 thermal shift, SYPRO orange fluorescence; percent of sucrose octasulfate shift, DMSO zero | activity (Tm shift, normalised), % at 9.99 µM | AID 651658 | 1.5% of 340,000 active | Q9HCT0;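 active = mean Tm shift, scaled 0 neutral to 100 positive control, at about 1.3% or above, every replicate too, limit read from the data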
E-selectin induc = induces E-selectin expression in human endothelial cells; HUVEC E-selectin immunofluorescence imaging; normalized: neutral wells 0, TNF-alpha wells 100; AID 686992; activation, % at 7.58 µM; 0.37% of 260,000 active; P16581;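 active = mean E-selectin-positive cell signal at least 10% of the positive control, reached in at least 60% of replicates, without over 20% cell loss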
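material = human umbilical vein endothelial cells (HUVEC), E-selectin induction | quantity = 3,000 cells/well | medium = EGM-2 growth medium on 0.1% gelatin-coated wells | technique = immunofluorescence imaging | read-out basis = % PE-positive cells | control set = TNF-alpha positive control, DMSO neutral control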
miR122 inh = inhibitors of miR-122 in Huh7 cells. AID 602342. 0.3% of 340,000 active. Huh7 miR-122 Renilla luciferase sensor, 48 h; neutral wells = 0, positive control = 100. activation (reporter increase), % at 12.5 µM;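 active = mean replicate activation score at least 90 and every replicate individually at or above 90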;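 note: higher luciferase means less miR-122 activity so hits act as miR-122 inhibitors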
SIRT5 block = inhibitors of human sirtuin-5 desuccinylase | Q9NXA8 | Purified SirT5, succinyl-peptide AMC, trypsin-coupled fluorescence | inhibition, % at 15 µM | 1.1% of 330,000 active | AID 652115; in the data active = inhibition above about 15%
Target sequence (Q9NXA8 whole entry, looked up): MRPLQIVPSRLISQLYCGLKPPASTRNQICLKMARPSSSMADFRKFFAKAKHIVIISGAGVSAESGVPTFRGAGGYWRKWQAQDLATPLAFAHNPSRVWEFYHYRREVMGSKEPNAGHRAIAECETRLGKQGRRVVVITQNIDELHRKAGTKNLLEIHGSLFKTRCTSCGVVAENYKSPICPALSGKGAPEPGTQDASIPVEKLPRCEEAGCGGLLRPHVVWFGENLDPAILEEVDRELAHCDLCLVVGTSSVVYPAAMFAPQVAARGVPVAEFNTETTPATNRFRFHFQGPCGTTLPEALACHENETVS
Large screens that a line does not name were inactive; [ ] = another dose, or the depositor's remark. In the library only some 2.5% were active in any assay of this set; here they are far more common.

COc1cc(NC(=S)N2CCN(C)CC2)c(OC)cc1Cl	none (no result: E-selectin induc, miR122 inh)
Cc1ccc(S(=O)(=O)N[C@@H](CC(C)C)C(=O)N2CCC(C(=O)N[C@@H](Cc3ccccc3)C(=O)O)CC2)cc1	none (no result: E-selectin induc, SIRT5 block)
CCCCNS(=O)(=O)c1ccc2nc(SCC(N)=O)[nH]c2c1	miR122 inh 153 (no result: SIRT5 block)
C[C@@H]1CCCCO[C@@H](CN(C)Cc2ccc(C(=O)O)cc2)[C@H](C)CN([C@H](C)CO)C(=O)c2cc(NC(=O)CCCN(C)C)ccc2O1	S100A4 inh HTS 130
COc1ccccc1C#Cc1ccc2c(c1)[C@@H]1[C@@H](CCN1C(=O)CN1CCOCC1)[C@H](CO)N2	none (no result: miR122 inh)
O=C(C[C@H]1C[C@H]2c3cc(NS(=O)(=O)c4ccccc4)ccc3O[C@H]2[C@@H](CO)O1)N1CCOCC1	none
CCN(c1ccccc1)S(=O)(=O)c1ccc(Cl)c(C(=O)OCC(=O)NC(=O)C(C)C)c1	FGF22 binding 43.3 (no result: E-selectin induc, miR122 inh)
COc1ccc(NS(=O)(=O)c2ccc3c(c2)CCCN3C(C)=O)cc1	E-selectin induc 121.2
C[C@H](CO)N1C[C@H](C)[C@H](CN(C)C)Oc2ccc(NC(=O)Cc3cn(C)c4ccccc34)cc2C1=O	E-selectin induc 37
CCC(=O)N[C@H]1CC[C@H](CC(=O)NCc2ccccc2OC)O[C@H]1CO	none (no result: miR122 inh)
CCCCc1ccc(NC(=S)N2CCN(c3ncccn3)CC2)cc1	FGF22 binding 43 (no result: E-selectin induc)
O=C1CSC(c2ccccc2)N1Nc1nc(N2CCOCC2)nc(N2CCOCC2)n1 (stereo not given)	FGF22 binding 43
Cc1ccc(-c2cnc3c(c2)C(=O)N([C@@H](C)CO)C[C@@H](C)[C@@H](CN(C)CC2CC2)O3)cc1	SIRT5 block 15.6 (no result: FGF22 binding, miR122 inh)
C[C@@H]1CN([C@H](C)CO)C(=O)c2cccc(NC(=O)CCCCCC(=O)Nc3ccccc3N)c2O[C@H]1CN(C)Cc1ccc(Cl)c(Cl)c1	SIRT5 block 15 (no result: miR122 inh)
C[C@@H]1CN([C@H](C)CO)S(=O)(=O)c2ccc(C3=CCCCC3)cc2O[C@H]1CN(C)C(=O)Cc1ccncc1	SIRT5 block 17.2
C[C@H](CO)N1C[C@H](C)[C@@H](CN(C)Cc2ccc(Cl)c(Cl)c2)Oc2ccc(NC(=O)CCC(F)(F)F)cc2CC1=O	SIRT5 block 20
C[C@H]1CCCCO[C@@H](CN(C)Cc2ccc3c(c2)OCO3)[C@@H](C)CN([C@@H](C)CO)C(=O)c2cc(NC(=O)C3CCCCC3)ccc2O1	none
O=C(CSc1ccc2nnc(-c3ccccn3)n2n1)Nc1ccccc1	none
Cc1ccc(S(=O)(=O)NC(=O)c2ccc(Br)o2)cc1	SIRT5 block 35
Cc1ccc(S(=O)(=O)Nc2ccc3c(c2)C(=O)N([C@H](C)CO)C[C@H](C)[C@@H](CN(C)S(=O)(=O)c2ccc(F)cc2)OCCCC[C@@H](C)O3)cc1	none
Cc1ccc(S(=O)(=O)N(C)C[C@H]2OCCCC[C@H](C)Oc3ccc(NS(=O)(=O)c4ccc(F)cc4)cc3C(=O)N([C@H](C)CO)C[C@H]2C)cc1	SIRT5 block 25
Cc1noc(N)c1C1(O)C(=O)N(C(C)C)c2ccccc21 (stereo not given)	FGF22 binding 43 (no result: E-selectin induc)
CCCOc1ccc(-c2cn3ccccc3n2)cc1	FGF22 binding 43 (no result: miR122 inh)
C[C@@H]1CN([C@@H](C)CO)C(=O)c2cc(-c3ccc(F)cc3)cnc2O[C@@H]1CN(C)C(=O)c1ccccc1F	none
CC(=O)N(Cc1ccccc1)Cc1nc2sc(C)c(C)c2c(=O)[nH]1	FGF22 binding 44 (no result: E-selectin induc)
COc1ccc(C#Cc2ccc([C@H]3[C@H]4CN(C(C)=O)CC(=O)N4[C@H]3CO)cc2)cc1	none (no result: FGF22 binding, miR122 inh)
COC(=O)C[C@@H]1CC[C@H]2[C@H](COc3ccc(NC(=O)Cc4cccs4)cc3C(=O)N2C)O1	none (no result: S100A4 inh HTS, FGF22 binding, miR122 inh, SIRT5 block)
C[C@@H]1CN([C@@H](C)CO)C(=O)c2cccc(NC(=O)Nc3ccc(C(F)(F)F)cc3)c2O[C@H]1CN(C)Cc1ccccc1	none
C[C@@H]1CCCCO[C@@H](CN(C)S(=O)(=O)c2ccc(F)cc2)[C@H](C)CN([C@H](C)CO)C(=O)c2cc(NC(=O)Nc3ccc(C(F)(F)F)cc3)ccc2O1	SIRT5 block 15 (no result: FGF22 binding, E-selectin induc)
O=c1cc(O)c2sc3nc4c(c(C(F)(F)F)c3c2[nH]1)CCCCC4	SIRT5 block 17
CC(C)C#Cc1ccc2c(c1)O[C@@H](CN(C)Cc1ccccn1)[C@H](C)CN([C@H](C)CO)S2(=O)=O	SIRT5 block 19
Cc1ccc(S(=O)(=O)Nc2ccc3c(c2)C(=O)N([C@@H](C)CO)C[C@H](C)[C@@H](CN(C)C(=O)Nc2ccc(C(F)(F)F)cc2)OCCCC[C@@H](C)O3)cc1	SIRT5 block 18
CCC(=O)N1C[C@H](C)[C@@H](OC)CN(C)C(=O)c2ccc(NC(=O)Nc3ccccc3)cc2OC[C@H]1C	S100A4 inh HTS 124.1
CCCNC(=O)Nc1ccc2c(c1)OC[C@@H](C)N(C(=O)C1CC1)C[C@H](C)[C@@H](OC)CN(C)C2=O	S100A4 inh HTS 98.1
C[C@@H]1CN([C@H](C)CO)C(=O)c2cc(NC(=O)c3ccncc3)ccc2O[C@@H]1CN(C)Cc1ccccc1	none
Cc1cc2nc(-c3nnnn3-c3c(C)cccc3C)c(=O)[nH]c2cc1C	none (no result: miR122 inh)
COCC#Cc1ccc([C@H]2[C@@H](CO)N3C(=O)CN(C(=O)C4CCOCC4)C[C@H]23)cc1	none (no result: FGF22 binding, miR122 inh)
